Reference: ChEMBL document CHEMBL3244183, “Synthesis and antibacterial activity of isomeric 6- and 7-acetyl-3-methyl-2- quinoxalinecarbozamide 1,4-dioxides” (1978)
≈ marks a conversion by molar mass, not a printed value.

Key:
Type in all cases: functional
Streptococcus pyogenes [1] = test: Antimicrobial activity against Streptococcus pyogenes infected in mouse compound administered orally at 0.5 hr, 4 hrs and 24 hrs post infection; conditions: po, read-out: PD50
Method in brief: (§1)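 Infections in male and female mice (11–13 g), given intraperitoneally at one to ten times the inoculum lethal to all nonmedicated mice within 4 days. Standardized cultures were suspended in brain-heart infusion broth. Doses were given at 0.5, 4.0 and 24 h post-infection. The 50% protective dose was derived by probit analysis.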

Streptococcus pyogenes [2] = test: Antimicrobial activity against Streptococcus pyogenes infected in mouse compound administered subcutaneously at 0.5 hr, 4 hrs and 24 hrs post infection; conditions: sc, read-out: PD50; method in brief: as §1
Streptococcus pyogenes [3] = test: Antimicrobial activity against Streptococcus pyogenes measured after overnight incubation by susceptibility test
Method in brief: (§2)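 MIC by agar dilution: about 10^4 organisms applied with a replicating device onto brain-heart infusion agar holding twofold dilutions of drug; plates incubated overnight at 37 °C under anaerobic conditions (Gas Pak environment); MIC read as lowest inhibiting concentration.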

Salmonella enterica [4] = test: Antimicrobial activity against Salmonella choleraesuis measured after overnight incubation by susceptibility test
Method in brief: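 MIC by agar dilution: about 10^4 organisms applied with a replicating device onto brain-heart infusion agar containing twofold dilutions of the quinoxaline 1,4-dioxide; incubated overnight at 37 °C under anaerobic conditions (Gas Pak).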

Pasteurella multocida [5] = test: Antimicrobial activity against Pasteurella multocida infected in mouse compound administered subcutaneously at 0.5 hr, 4 hrs and 24 hrs post infection; conditions: sc, read-out: PD50; method in brief: as §1
Escherichia coli [6] = test: Antimicrobial activity against Escherichia coli measured after overnight incubation by susceptibility test; method in brief: as §2
Escherichia coli [7] = test: Antimicrobial activity against Escherichia coli infected in mouse compound administered orally at 0.5 hr, 4 hrs and 24 hrs post infection; conditions: po, read-out: PD50
Method in brief: (§3)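 Male and female mice, 11–13 g. Acute systemic infection by intraperitoneal inoculation of 1–10 times the organism count killing 100% of untreated mice in 4 days; standardized cultures suspended in 5% hog gastric mucin. Treated 0.5 h after infection, again at 4.0 h and at 24 h. PD50 (50% protective dose) calculated by probit method.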

Pasteurella multocida [8] = test: Antimicrobial activity against Pasteurella multocida infected in mouse compound administered orally at 0.5 hr, 4 hrs and 24 hrs post infection; conditions: po, read-out: PD50; method in brief: as §1
Escherichia coli [9] = test: Antimicrobial activity against Escherichia coli infected in mouse compound administered subcutaneously at 0.5 hr, 4 hrs and 24 hrs post infection; conditions: sc, read-out: PD50; method in brief: as §3
Salmonella enterica [10] = test: Antimicrobial activity against Salmonella choleraesuis infected in mouse compound administered orally at 0.5 hr, 4 hrs and 24 hrs post infection; conditions: po, read-out: PD50; method in brief: as §3
Salmonella enterica [11] = test: Antimicrobial activity against Salmonella choleraesuis infected in mouse compound administered subcutaneously at 0.5 hr, 4 hrs and 24 hrs post infection; conditions: sc, read-out: PD50; method in brief: as §3
Pasteurella multocida [12] = test: Antimicrobial activity against Pasteurella multocida measured after overnight incubation by susceptibility test; method in brief: as §2
Streptococcus pyogenes [13] = test: Ratio of PD50 for Streptococcus pyogenes infected in po dosed mouse to PD50 for Streptococcus pyogenes infected in sc dosed mouse
Pasteurella multocida [14] = test: Ratio of PD50 for Pasteurella multocida infected in po dosed mouse to PD50 for Pasteurella multocida infected in sc dosed mouse
Salmonella enterica [15] = test: Ratio of PD50 for Salmonella choleraesuis infected in po dosed mouse to PD50 for Salmonella choleraesuis infected in sc dosed mouse
Escherichia coli [16] = test: Ratio of PD50 for Escherichia coli infected in po dosed mouse to PD50 for Escherichia coli infected in sc dosed mouse

Row | Compound | ED50 (Streptococcus pyogenes [1]) | ED50 (Streptococcus pyogenes [2]) | MIC (Streptococcus pyogenes [3]) | MIC (Salmonella enterica [4]) | ED50 (Pasteurella multocida [5]) | MIC (Escherichia coli [6]) | ED50 (Escherichia coli [7]) | ED50 (Pasteurella multocida [8]) | ED50 (Escherichia coli [9]) | ED50 (Salmonella enterica [10]) | ED50 (Salmonella enterica [11]) | MIC (Pasteurella multocida [12]) | Ratio (Streptococcus pyogenes [13]) | Ratio (Pasteurella multocida [14]) | Ratio (Salmonella enterica [15]) | Ratio (Escherichia coli [16])
1 | CC(=O)c1ccc2c(c1)[n+]([O-])c(C)c(C(N)=O)[n+]2[O-] | 70 mg/kg | 54 mg/kg | 0.19 µg/mL (≈ 0.727 µM) | 0.39 µg/mL (≈ 1.49 µM) | 11.7 mg/kg | 0.39 µg/mL (≈ 1.49 µM) | 12.6 mg/kg | 13.6 mg/kg | 10.9 mg/kg | 9.9 mg/kg | 7.6 mg/kg | 0.39 µg/mL (≈ 1.49 µM) |  |  |  | 
2 | CC(=O)c1ccc2c(c1)[n+]([O-])c(C(N)=O)c(C)[n+]2[O-] | 15 mg/kg | 9.2 mg/kg | 0.39 µg/mL (≈ 1.49 µM) | 0.19 µg/mL (≈ 0.727 µM) | 7.7 mg/kg | 0.39 µg/mL (≈ 1.49 µM) | 13 mg/kg | 12.7 mg/kg | 5.6 mg/kg | 9.1 mg/kg | 4.5 mg/kg | 0.19 µg/mL (≈ 0.727 µM) | 2 | 2 | 2 | 2
